Screening results deposited in PubChem by several laboratories.
MC4R barr agon: agonists of human melanocortin 4 receptor (MC4R) beta-arrestin | activation, % at 8.9 µM | 360,000 compounds, 0.98% hits | P32245 | U2OS MC4R beta-arrestin complementation, luminescence; percent of melanotan II response, DMSO zero | AID 540308;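 active = activation above a per-plate cutoff, the mean activation of sample wells on that plate plus 3 SD, cut at about 8% in these data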
Target sequence (P32245 whole entry, looked up): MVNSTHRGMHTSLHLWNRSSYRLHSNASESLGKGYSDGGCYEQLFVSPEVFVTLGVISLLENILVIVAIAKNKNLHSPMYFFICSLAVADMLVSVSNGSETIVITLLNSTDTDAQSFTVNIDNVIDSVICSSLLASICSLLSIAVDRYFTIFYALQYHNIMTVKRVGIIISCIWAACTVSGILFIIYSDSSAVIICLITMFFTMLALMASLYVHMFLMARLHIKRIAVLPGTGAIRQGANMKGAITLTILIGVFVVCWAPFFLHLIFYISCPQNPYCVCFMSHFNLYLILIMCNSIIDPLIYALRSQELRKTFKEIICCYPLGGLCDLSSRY
NR1D1 modulator: modulators of human Rev-erb alpha DNA binding. P20393. Rev-erbα–FITC-DNA binding, fluorescence polarization, 90 min. activity, % at 10 µM. 370,000 compounds, 0.79% hits. AID 1259318;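 active = activity above about 14%, limit read from the data; passing the limit was not always enough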
NR2E3 ag-1: agonists of human NR2E3 nuclear receptor; Q9Y5X4; CHO-S Gal4-NCOR/VP16-NR2E3 two-hybrid, luciferase; inhibition of corepressor binding, % at 3.98 µM; 360,000 compounds, 0.35% hits; AID 602229;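 active = inhibition above the mean of all tested compounds plus 3 SD, cut at about 70% in these data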;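 note: higher means lower luciferase signal from less NR2E3 corepressor binding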
PG9 Ab binder: PG9 antibody binding by small molecule | 360,000 compounds, 0.43% hits | AID 624416 | inhibition, % at 6.7 µM | TR-FRET gp120-PG9 antibody binding; in the data active = inhibition above about 8.5%
MC4R antagonist: antagonists of human melanocortin 4 receptor (MC4R); 360,000 compounds, 0.48% hits; MC4R-expressing cells, MTII-stimulated cAMP, LANCE TR-FRET; inhibition, % at 6.5 µM; P32245;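 active = inhibition above its plate's cutoff, the mean of tested wells on that plate plus 3 SD, cut at about 29% in these data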
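Material – human MC4R-expressing U2OS cells · Repeats – no replicates · Detection – TR-FRET with Eu-cAMP and labeled anti-cAMP, 671 nm · Times – compound 30 min, challenge 1 h, detection 1 h · Compound – single nominal compound dose of 6.5 µM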
NR2E3 ag-2: activates human photoreceptor nuclear receptor NR2E3; 320,000 compounds, 0.12% hits; inhibition of corepressor binding, % at 4.78 µM; GST-NR2E3/biotin-RetCOR TR-FRET, 1536-well; AID 2300;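 active = percent inhibition above the cutoff of mean plus 3 SD of all tested compounds, set per screening campaign, cut at about 20% in these data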
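system = GST-tagged NR2E3 plus biotinylated RetCOR corepressor | input = 1.35 nM GST-NR2E3 | also added = 7 nM biotin-RetCOR | schedule = 5 h incubation at 4 °C | measured by = TR-FRET with europium anti-GST and streptavidin-D2, 340 nm excitation | read-out = percent loss of FRET ratio relative to control wells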
NR1D1 mod conf: Rev-erb alpha (human) modulation, hit confirmation | shares compounds with NR1D1 modulator | Rev-erb alpha FITC-DNA binding, fluorescence polarization, 90 min | activation, % at 25 µM | 3,000 compounds, 61% hits;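 active = activation at or above a set limit, or at least 3 SD above the negative control mean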
RORg counter: counter-screen for Rev-erb alpha modulators: RORgamma DNA binding | shares compounds with NR1D1 modulator | purified RORgamma protein-FITC-DNA binding, fluorescence polarization | IC50, µM | 910 compounds, 8% hits | AID 1259320;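 active = Compounds whose fitted half-maximal concentration for disrupting protein-DNA binding is below 10 micromolar; the record names Rev-erb in its text, so the target is in doubt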
A number is an active result; n = inactive; x = no result given. Compounds with a hit are over-represented: about 2.7% of the library has one in this group of screens.

SMILES	MC4R barr agon	NR1D1 modulator	NR2E3 ag-1	PG9 Ab binder	MC4R antagonist	NR2E3 ag-2	NR1D1 mod conf	others
COc1ccc2c(c1)C(NC(C)=O)C(=O)N2CCc1ccccc1 (centres undefined)	n	n	n	n	n	n	x
COc1cc(NC(=O)c2[nH]c(C)c(C(C)=O)c2C)c(OC)cc1Cl	x	n	x	x	x	x	x
CC(C)(C)S(=O)(=O)/C(C#N)=C/c1cccn1S(=O)(=O)c1ccccc1	n	16.6	n	n	n	x	10.7
C[C@H](C[C@H](O)[C@H]1OC1(C)C)C1=C2C[C@H](O)C3[C@@]4(C)CCC(=O)C(C)(C)C4CC[C@]3(C)[C@@]2(C)CC1 (some centres undefined)	n	n	n	n	n	x	x
CC(=O)Nc1ccc(C(=O)Nc2cccc(S(=O)(=O)N(C)c3ccccc3)c2)cc1	n	n	n	n	n	n	x
CCOC(=O)c1sc(NC(=O)c2ccc(Cl)s2)cc1C	n	16	n	n	n	n	12
Oc1c(C=Nc2cccc3cccnc23)sc2ccccc12	x	26	x	n	x	n	36	RORg counter=n
COc1cc(/C=C(\C#N)C(=O)Nc2cc(C(F)(F)F)ccc2Cl)ccc1OCC(=O)Nc1cccc(C(F)(F)F)c1	n	34.0	n	n	n	n	19.0
CC(=O)c1ccc(N2CCN(c3ccc4cc(S(=O)(=O)N5CCC(C)CC5)ccc4n3)CC2)cc1	n	35	n	n	n	n	45	RORg counter=n
Fc1ccc(-n2c(-c3cccs3)nc3nc4ccccc4nc32)cc1	n	75.4	n	n	n	n	59.4	RORg counter=n
CCOC(=O)C(CN1CCCC1)c1ccccc1 (centres undefined)	n	21	n	n	n	n	n
Cc1ccc(/C=C/C(=O)Nc2nccs2)o1	n	n	n	n	n	n	x
Nc1c(Br)cc2oc(-c3ccccc3)nc2c1Br	n	n	n	n	n	n	x
COc1ccc(C2/C(=C(\O)c3cc(C)ccc3C)C(=O)C(=O)N2CCN(C)C)cc1OC (centres undefined)	n	n	n	n	n	n	x
COc1ccccc1-c1coc2cc(OCC(=O)OCc3ccccc3)ccc2c1=O	n	n	n	n	n	n	x
CCOC(=O)c1cc2c(=O)c3ccccc3oc2nc1C	n	53.1	n	n	n	n	44.0	RORg counter=n
COCCN(Cc1cc2cc(C)ccc2n2nnnc12)C(=S)Nc1ccccc1C	n	87.4	n	n	n	n	40.4	RORg counter=n
CCCCOc1cccc(C2C(C(=O)c3ccc(C)o3)=C(O)C(=O)N2c2nnc(C)s2)c1 (centres undefined)	n	18.1	n	n	n	x	17.6
O=C(CNC(=S)NC(=O)c1cccs1)c1ccccc1	n	n	n	n	n	n	x
CCOC(=O)CSc1nc2cc3c(cc2cc1C#N)OCCO3	n	75	n	n	n	n	31	RORg counter=0.66
CCOC(=O)c1cc(-c2ccccc2)sc1NC(=O)CN1C(=O)c2ccccc2C1=O	n	33.2	n	n	n	n	n
O=c1oc(C2(O)CCCCC2)cc2ccc(-c3ccc4[nH]ccc4c3)cc12	n	21.8	n	n	n	x	n
COc1ccc(C(=O)CSc2nnc3ccc(-c4ccccn4)nn23)cc1	n	51.7	n	n	n	n	18.9
CCOC(=O)N1CCN(C(=O)c2oc3ccc(S(=O)(=O)N4CCOCC4)cc3c2C)CC1	n	n	n	n	n	n	x
Cc1nc(SCCC(=O)O)c2cc(-c3ccccc3)sc2n1	n	n	n	n	n	n	x
CCOC(=O)c1oc2ccccc2c1NC(=O)COc1cccc(OC)c1	n	23	n	n	n	n	n
C=CCn1c(=O)c2ccccc2n2c(SCC(=O)Nc3sc(C(=O)N(CC)CC)c(C)c3C(=O)OCC)nnc12	n	n	n	n	n	n	x
CC(NCC(O)COc1ccc2ccccc2c1)c1ccccc1 (centres undefined)	n	n	n	n	n	n	x
